Here are results for 3 compounds from ChEMBL document CHEMBL1158346, “Synthesis and antioxidant potential of novel synthetic benzophenone analogues” (Eur J Med Chem, 2009).

Broadly, the IC20 is the point of the concentration-response curve where the effect stands at 20%. Broadly, the IC50 is the concentration that inhibits the measured activity by half.

Series [1] can be described thus: Antioxidant activity assessed as Fe2+ formation per nmol of compound by FRAP assay. Format: functional. A digest of the protocol: (§1)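 FRAP method: working reagent of acetate buffer, TPTZ solution and FeCl₃·6H₂O solution (25:2.5:2.5 by volume), warmed 30 min at 37 °C before addition. Absorbance read after 30 min at 30 s intervals. Trolox as reference antioxidant. Output is the antioxidant ratio, nmol Fe²⁺ per nmol compound, mean ± SD, n = 3.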

Series [2] concerns MCF7. Put plainly: Cytotoxicity against human MCF7 cells after 48 hrs by MTT assay. Format: functional, cell-based. The following applies: MCF7, 48 h. A digest of the protocol: (§2)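 Cells seeded at 1 ×10⁴ per well and allowed 24 h, then exposed 48 or 72 h. Medium replaced with fresh medium containing MTT at 0.5 mg/ml final, 3 h at 37 °C. MCF7 in phenol red-free RPMI-1640 with 10% FBS; hTERT-HME1 in RPMI-1640/mammary epithelial growth medium 90:10. IC₂₀ and IC₅₀ are means of 8 assays ± SD.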
On the technique in general: Formazan colour is commonly taken as a measure of viable cells.

Series [3] in a line: Cytotoxicity against hTERT-HME1 cells after 72 hrs by MTT assay. Format: cell-based, Homo sapiens. The conditions noted are these: for IC50: Homo sapiens, HME1, 72 h; for IC20 at 72 h: human, hTERT-HME1 cells. Put shortly: as §2
Series [4] concerns MCF7. In words: Cytotoxicity against human MCF7 cells after 72 hrs by MTT assay. The format is functional, cell-based. The conditions noted are these: MCF7, 72 h. A digest of the protocol:
as §2

Series [5] can be described thus: Cytotoxicity against hTERT-HME1 cells after 48 hrs by MTT assay. The format is cell-based, Homo sapiens. The conditions noted are these: for IC50: Homo sapiens, HME1, 48 h; for IC20 at 48 h: human, hTERT-HME1 cells. Put shortly: as §2
Series [6] can be described thus: Antioxidant activity assessed as Fe2+ formation per nmol of compound by FRAP assay relative to trolox. Format: functional. Put shortly: as §1
A short description of series [7]: Antioxidant activity in 2',7'-dichlorodihydrofluorescein diacetate-treated hTERT-HME1 cells assessed as reduction of H2O2 production at 100 uM during after 24 hrs by FACS analysis. Also noted: scale not given: the % may be the effect or the level left. The format is functional, Homo sapiens. A digest of the protocol: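 Mammary cells seeded at 0.75 ×10⁶ per 100-mm dish. Exposed to test agent or Trolox at […] (unit as printed) for 4, 8, 12, 24 and 48 h. Loaded with H₂DCFDA 15 min at 37 °C. Detached plus adherent cells resuspended in PBS; DCF read in FL1 on a FACScan. Output is the ratio of treated to DMSO-control fluorescence, mean ± SD, n = 3.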
For orientation: In flow cytometry, cells or beads pass a laser one at a time.

Structures are written as SMILES. Activity calls are given as the source filed them. No cut-off for these calls is given here.

`O=C(c1ccc(O)cc1)c1ccc2sc(=O)[nH]c2c1`: in series [1], the outcome was inactive. In the series with MCF7 [2], this compound came in with an IC20 of 44.5 µM and an IC50 of 121 µM. In series [3], this compound returned an IC50 of 111 µM and an IC20 at 72 h of 78.4 µM. In the series with MCF7 [4], this compound had an IC20 of 37.8 µM and an IC50 of 95.9 µM. In series [5], this compound gave an IC50 of 109 µM and an IC20 at 48 h of 73.1 µM.

In the case of `O=C(c1ccc(O)c(O)c1)c1ccc2sc(=O)[nH]c2c1`, in series [1], the Activity was 6.1 nmol. Besides, the Ratio in series [6] was 2. In the series with MCF7 [2], the IC20 is 12.1 µM and it took 43.6 µM to reach half-maximal inhibition (IC50). In series [3], this compound came in with an IC50 of 116 µM and an IC20 at 72 h of 33.8 µM. Moreover, in the series on MCF7 [4], the IC20 was determined as 8.3 µM and the IC50 was found to be 28.1 µM. In series [5], the IC50 was determined as 155 µM and the IC20 at 48 h came out at 43.5 µM.

On to `Cc1c(C)c2c(c(C)c1O)CCC(C)(C(=O)O)O2` (stereo not given) [TROLOX], for which the Activity in series [7] stood at 20%.
